Two compounds from paper PMC3823100 (Journal of Cellular and Molecular Medicine, 2011) can be followed below.

Molecules are shown by their SMILES. Read-outs that look alike come from different tables or passages of the source.

Assay type in all cases: cell-based, human
In one test the test system is SW480 cells. Briefly: MTT cytotoxicity assay. The settings on record: read-out: IC50 (μM) ± S.D. SW480; 72 hrs treatment, MTT test. In a few lines: (§1)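 Cells grown with 10% foetal calf serum, penicillin/streptomycin and 2 mM L-glutamine (HCT-15 in RPMI, SW480 in DMEM). Exposed 72 hrs to increasing concentrations diluted from 1 mg/ml stocks in physiological solution, then MTT read-out. Mean absorbance per dose expressed as % of control versus concentration. IC50 from four-parameter logistic fit. Means ± S.D. of at least three measurements.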
Background: Tetrazolium dyes change colour on reduction, which living cells bring about.

For the next test, the system named is HCT-15 cells. Briefly: MTT cytotoxicity assay. The settings on record: read-out: IC50 (μM) ± S.D. HCT-15; 72 hrs treatment, MTT test. In a few lines:
as §1

The next test has as its system DLD1 cells. Briefly: MTT cytotoxicity assay. As to conditions: read-out: IC50 (μM) ± S.D. DLD1; 72 hrs treatment, MTT test.
In another test the test system is MRC-5 fibroblasts. Briefly: MTT cytotoxicity assay, non-tumour cells. The settings on record: read-out: IC50 (μM) ± S.D. MRC-5, 72 hrs treatment, MTT test.
Test [1] deals with LoVo cells. Briefly: MTT cytotoxicity assay. As to conditions: read-out: IC50 (μM) ± S.D. LoVo, MTT test.
For the next test, the system named is HFF-1 fibroblasts. The experiment in a line: MTT cytotoxicity assay, non-tumour cells. As to conditions: read-out: IC50 (μM) ± S.D. HFF-1, 72 hrs treatment, MTT test.
The subject of test [2] is caspase-3/-7, -6, -8, -9 in LoVo cells. Briefly: Caspase activation. As to conditions: 12 or 24 hrs. A digest of the protocol:
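LoVo cells (10⁶) exposed 12 or 24 hrs, then lysed in 1% Triton X-100, sucrose, 5 mM EDTA, 10 mM Tris-HCl, 2 mM DTT (pH 7.6). Lysate protein incubated 60 min at 37°C with fluorogenic AMC substrates: Ac-DEVD (caspase-3/-7), Ac-VEID (-6), Ac-IETD (-8), Ac-LEHD (-9). AMC release read at ex 370/em 460 nm. Means of at least three independent experiments ± S.D.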

The test system of test [3] is LoVo cells. Briefly: Nuclear DNA fragmentation ELISA. The settings on record: 12 hr treatment, IC50 concentration.
In the next test the test system is LoVo–OxPt cells. Briefly: MTT cytotoxicity assay, oxaliplatin-resistant cells. The settings on record: read-out: IC50 (μM) ± S.D. LoVo–OxPt; 48 hrs treatment, MTT test.
For test [4], the system named is LoVo cells. The experiment in a line: Alkaline single-cell gel electrophoresis assay. As to conditions: 12 hrs, IC50 concentration.
Test [5] has as its system cytochrome c release in LoVo cells. Briefly: Cytochrome c release. As to conditions: IC50 concentration, 12 hrs (CP also 6 and 24 hrs). A digest of the protocol: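 LoVo cells (30 × 10⁶) were exposed to the test compound for 12 hrs. Cytochrome c release was then assessed by Western blotting. Values are means ± S.D. of at least three measurements.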

`N.N.[Cl][Pt][Cl]` [CisPt, Cisplatin]: the IC50 (in general, the concentration at which inhibition is half-maximal) in the test with SW480 cells came out at 25.2 ± 3.33 µM; in the test with HCT-15 cells it was 16.6 ± 2.63 µM; with DLD1 cells, 8.01 ± 2.22 µM; in the test with MRC-5 fibroblasts, 19.7 ± 1.31 µM; in the test with LoVo cells [1] (72 hrs treatment) it was 9.02 ± 1.34 µM; in the test on HFF-1 fibroblasts it was 23.4 ± 1.97 µM.
With `O=C1[O][Pt]2([NH][C@@H]3CCCC[C@H]3[NH]2)[O]C1=O` [OxPt, oxaliplatin], the IC50 in the test with SW480 cells amounted to 4.2 ± 0.75 µM; in the test with HCT-15 cells, 2.37 ± 0.58 µM; in the test with DLD1 cells it was 5.81 ± 1.93 µM; with MRC-5 fibroblasts, 23.9 ± 1.35 µM; in the test with LoVo cells [1] (48 hrs treatment), 2.05 ± 0.43 µM; in the test with LoVo cells [1] (72 hrs treatment), 0.33 ± 0.17 µM. The IC50 came out at 10.9 ± 1.34 µM in the test with LoVo–OxPt cells and 27.1 ± 1.29 µM in the test on HFF-1 fibroblasts. Also, the “caspase-3/-7, -6, -8, -9 activity (free AMC)” value in [2] was “substantial activation of all caspases”. Further, the “increase in histone-DNA formation compared to controls” value with LoVo cells [3] is “roughly 30 fold”. Besides, in the test on LoVo cells [4], the “comet appearance / electrophoretic migration of DNA fragments” value was “significant increase in comet appearance”. Moreover, the cytochrome c release result in [5] is reported as “substantial cytohrome c release”.
